From ChEMBL document CHEMBL1629500, “Synthesis and anticonvulsant activity of N-3-arylamide substituted 5,5-cyclopropanespirohydantoin derivatives” (Eur J Med Chem, 2010)
The source made the active and inactive calls.

Tests used:
Mus musculus [1] = assay: Anticonvulsant activity in ip dosed mouse assessed as inhibition of maximum electric shock-induced hind limb tonic extension after 4 hrs; type: functional; settings: Hindlimb; for minimal effective dose: read-out: MED
Procedure, shortened: (§1)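 Male Kunming mice received the compound ip as a suspension in 0.5% methylcellulose at 30, 100 and 300 mg/kg, one to four mice per dose. At 0.5 h and 4.0 h, a 60-Hz, 50-mA current was given through corneal electrodes for 0.25 s. Absence of hindlimb tonic extension counted as protection. The minimal dose protecting half or more of the mice was recorded.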

Mus musculus [2] = assay: Neurotoxicity against ip dosed mouse by rotarod test after 4 hrs; type: toxicity, organism-based; settings: in vivo
Procedure, shortened: (§2)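 Mice were trained on a 1-in. knurled rod turning at 6 rpm, then given 30, 100 or 300 mg/kg ip as a suspension in 0.5% methylcellulose. They were tested at 0.5 h and 4.0 h. Neurotoxicity meant failure to keep balance on the rod for at least 1 min in each of four trials. The minimal dose affecting half or more of the mice was recorded.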

Mus musculus [3] = assay: Neurotoxicity against ip dosed mouse by rotarod test after 0.5 hrs; type: toxicity, organism-based; settings: in vivo; procedure, shortened: as §2
Mus musculus [4] = assay: Anticonvulsant activity in ip dosed mouse assessed as inhibition of PTZ-induced clonic seizure after 0.5 hrs; type: functional; settings: for minimal effective dose: read-out: MED
Procedure, shortened: (§3)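 Male Kunming mice were dosed ip with the compound suspended in 0.5% methylcellulose at 30, 100 and 300 mg/kg, one to four mice per dose. Pentylenetetrazole in 0.9% saline was given subcutaneously at 0.5 h and 4.0 h. Protection meant no threshold seizure, i.e. no single clonic spasm episode lasting at least 5 s. The minimal dose active in half or more of the mice was recorded.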

Mus musculus [5] = assay: Anticonvulsant activity in ip dosed mouse assessed as inhibition of maximum electric shock-induced hind limb tonic extension after 0.5 hrs; type: functional; settings: Hindlimb; for minimal effective dose: read-out: MED; procedure, shortened: as §1
Mus musculus [6] = assay: Anticonvulsant activity in ip dosed mouse assessed as inhibition of PTZ-induced clonic seizure after 4 hrs; type: functional; settings: for minimal effective dose: read-out: MED; procedure, shortened: as §3
Mus musculus [7] = assay: Anticonvulsant activity in ip dosed mouse assessed as inhibition of PTZ-induced clonic seizure; type: functional
Procedure, shortened: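 Male Kunming mice (20 ± 2.0 g) were used. Test drug was given ip to groups of 10 mice over a range of doses until at least three points fell between 10% and 90% seizure protection or minimal neurotoxicity. […] Neurotoxicity was scored on the rotorod 30 min after dosing. PI = TD50/ED50.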

Mus musculus [8] = species: Mus musculus; assay: Protective index, ratio of TD50 for mouse to ED50 for inhibition of maximal electroshock-induced seizure in mouse; type: functional
Mus musculus [9] = assay: Protective index, ratio of TD50 for mouse to ED50 for inhibition of subcutaneous pentylenetetrazole-induced seizure in mouse; type: functional
Mus musculus [10] = assay: Anticonvulsant activity in ip dosed mouse assessed as inhibition of maximum electric shock-induced hind limb tonic extension; type: functional; settings: Hindlimb
[11] = Toxicity against ip dosed mouse; type: organism-based; settings: in vivo

| SMILES | minimal effective dose (Mus musculus [1]) | MED (Mus musculus [2]) | Activity (Mus musculus [3]) | Activity (Mus musculus [4]) | minimal effective dose (Mus musculus [5]) | minimal effective dose (Mus musculus [6]) | Activity (Mus musculus [1]) | Activity (Mus musculus [6]) | ED50 (Mus musculus [7]) | Ratio (Mus musculus [8]) | Activity (Mus musculus [2]) | minimal effective dose (Mus musculus [4]) | Ratio (Mus musculus [9]) | ED50 (Mus musculus [10]) | TD50 [11] | MED (Mus musculus [3]) | Activity (Mus musculus [5]) |
| --- | --- | --- | --- | --- | --- | --- | --- | --- | --- | --- | --- | --- | --- | --- | --- | --- | --- |
| COc1ccc(C(=O)NN2C(=O)NC3(CC3(C)C)C2=O)cc1OC (stereo not drawn) | 300 mg/kg | 300 mg/kg | Not Active | inactive | 300 mg/kg | 300 mg/kg | – | – | – | – | – | – | – | – | – | – | – |
| COc1ccc(C(=O)NN2C(=O)NC3(CC3(C)C)C2=O)cc1 (stereo not drawn) | – | 300 mg/kg | Not Active | inactive | 100 mg/kg | – | inactive | inactive | – | – | – | – | – | – | – | – | – |
| CCCC(CCC)C(=O)[O-].[Na+] [VALPROATE SODIUM] | – | – | – | – | – | – | – | – | 149 mg/kg | – | – | – | – | – | – | – | – |
| CC1(C)CC12NC(=O)N(N1C(=O)c3ccccc3C1=O)C2=O (stereo not drawn) | 100 mg/kg | – | Not Active | – | 30 mg/kg | 300 mg/kg | – | – | 137 mg/kg | 17.8 | Not Active | 300 mg/kg | 2.8 | 13.7 mg/kg | 387 mg/kg | – | – |
| CC1(C)CC12NC(=O)N(NC(=O)c1ccc(Br)cc1)C2=O (stereo not drawn) | 300 mg/kg | 300 mg/kg | – | inactive | 300 mg/kg | 300 mg/kg | – | – | – | – | – | – | – | – | – | 300 mg/kg | – |
| CC1(C)CC12NC(=O)N(NC(=O)c1ccc(F)cc1)C2=O (stereo not drawn) | 300 mg/kg | 300 mg/kg | Not Active | – | 100 mg/kg | – | – | inactive | – | – | – | 300 mg/kg | – | – | – | – | – |
| CCC1(C)CC(=O)NC1=O (stereo not drawn) [ETHOSUXIMIDE] | – | – | Not Active | – | – | 300 mg/kg | inactive | – | – | – | Not Active | 100 mg/kg | – | – | – | – | inactive |
| CC1(C)CC12NC(=O)N(NC(=O)c1cccs1)C2=O (stereo not drawn) | 300 mg/kg | 300 mg/kg | – | inactive | – | – | – | inactive | – | – | – | – | – | – | – | 100 mg/kg | inactive |
| O=C1NC(=O)C(c2ccccc2)(c2ccccc2)N1 [PHENYTOIN] | 30 mg/kg | 100 mg/kg | – | inactive | 30 mg/kg | – | – | inactive | > 300 mg/kg | – | – | – | – | – | – | 100 mg/kg | – |
| CC(C)(C)c1ccc(C(=O)NN2C(=O)NC3(CC3(C)C)C2=O)cc1 (stereo not drawn) | 100 mg/kg | – | Not Active | – | 30 mg/kg | – | – | inactive | 208 mg/kg | 15.5 | Not Active | 100 mg/kg | 1.8 | 25.3 mg/kg | 382 mg/kg | – | – |
| CC1(C)CC12NC(=O)N(NC(=O)c1ccccc1)C2=O (stereo not drawn) | – | – | – | – | 300 mg/kg | – | inactive | inactive | – | – | Not Active | 300 mg/kg | – | – | – | 300 mg/kg | – |
| CC1(C)CC12NC(=O)N(NC(=O)c1ccc([N+](=O)[O-])cc1)C2=O (stereo not drawn) | 300 mg/kg | – | Not Active | – | 300 mg/kg | – | – | inactive | – | – | Not Active | 300 mg/kg | – | – | – | – | – |
| Cc1ccc(C(=O)NN2C(=O)NC3(CC3(C)C)C2=O)cc1 (stereo not drawn) | – | 300 mg/kg | Not Active | inactive | 100 mg/kg | 300 mg/kg | inactive | – | – | – | – | – | – | – | – | – | – |
| CN(C)c1ccc(C(=O)NN2C(=O)NC3(CC3(C)C)C2=O)cc1 (stereo not drawn) | 300 mg/kg | – | Not Active | – | 300 mg/kg | – | – | inactive | – | – | Not Active | 100 mg/kg | – | – | – | – | – |
| COc1cc(C(=O)NN2C(=O)NC3(CC3(C)C)C2=O)cc(OC)c1OC (stereo not drawn) | – | 300 mg/kg | – | inactive | 300 mg/kg | – | inactive | inactive | – | – | – | – | – | – | – | 100 mg/kg | – |
| CC1(C)CC12NC(=O)N(NC(=O)c1ccco1)C2=O (stereo not drawn) | 300 mg/kg | 300 mg/kg | – | inactive | – | – | – | inactive | – | – | – | – | – | – | – | 100 mg/kg | inactive |
| CC1(C)CC12NC(=O)N(NC(=O)c1ccccc1F)C2=O (stereo not drawn) | – | 300 mg/kg | Not Active | inactive | 100 mg/kg | – | inactive | inactive | – | – | – | – | – | – | – | – | – |
| CC1(C)CC12NC(=O)N(NC(=O)c1ccccc1Cl)C2=O (stereo not drawn) | – | 300 mg/kg | Not Active | – | 300 mg/kg | – | inactive | inactive | – | – | – | 300 mg/kg | – | – | – | – | – |
| CC1(C)CC12NC(=O)N(NC(=O)c1cccnc1)C2=O (stereo not drawn) | 300 mg/kg | 300 mg/kg | – | inactive | – | – | – | inactive | – | – | – | – | – | – | – | 100 mg/kg | inactive |
| CC1(C)CC12NC(=O)N(NC(=O)c1ccc(Cl)cc1)C2=O (stereo not drawn) | 300 mg/kg | – | Not Active | – | 100 mg/kg | – | – | inactive | – | – | Not Active | 300 mg/kg | – | – | – | – | – |
| CC1(C)CC12NC(=O)N(NC(=O)c1ccncc1)C2=O (stereo not drawn) | 300 mg/kg | 300 mg/kg | – | inactive | – | – | – | inactive | – | – | – | – | – | – | – | 100 mg/kg | inactive |
| CCC1(c2ccccc2)C(=O)NC(=O)NC1=O [PHENOBARBITAL] | – | – | – | – | – | – | – | – | 13.2 mg/kg | – | – | – | – | 21.8 mg/kg | – | – | – |
| NC(=O)N1c2ccccc2C=Cc2ccccc21 [CARBAMAZEPINE] | – | – | – | – | – | – | – | – | > 100 mg/kg | – | – | – | – | 8.8 mg/kg | – | – | – |
| CC1(C)CC12NC(=O)N(NC(=O)c1ccc(C(F)(F)F)cc1)C2=O (stereo not drawn) | 30 mg/kg | – | Not Active | – | 30 mg/kg | 300 mg/kg | – | – | 62.1 mg/kg | 45.8 | Not Active | 300 mg/kg | 6.7 | 9.2 mg/kg | 422 mg/kg | – | – |
| Cc1cccc(C(=O)NN2C(=O)NC3(CC3(C)C)C2=O)c1 (stereo not drawn) | – | – | Not Active | inactive | 100 mg/kg | – | inactive | inactive | – | – | Not Active | – | – | – | – | – | – |
